Assay results from different studies.
Each line is one published result; the experiments were not run side by side.
Target: Serine/threonine-protein kinase 3 (STK3, Homo sapiens, UniProt Q13188)
Sequence (Q13188 1-491, as in one of the studies): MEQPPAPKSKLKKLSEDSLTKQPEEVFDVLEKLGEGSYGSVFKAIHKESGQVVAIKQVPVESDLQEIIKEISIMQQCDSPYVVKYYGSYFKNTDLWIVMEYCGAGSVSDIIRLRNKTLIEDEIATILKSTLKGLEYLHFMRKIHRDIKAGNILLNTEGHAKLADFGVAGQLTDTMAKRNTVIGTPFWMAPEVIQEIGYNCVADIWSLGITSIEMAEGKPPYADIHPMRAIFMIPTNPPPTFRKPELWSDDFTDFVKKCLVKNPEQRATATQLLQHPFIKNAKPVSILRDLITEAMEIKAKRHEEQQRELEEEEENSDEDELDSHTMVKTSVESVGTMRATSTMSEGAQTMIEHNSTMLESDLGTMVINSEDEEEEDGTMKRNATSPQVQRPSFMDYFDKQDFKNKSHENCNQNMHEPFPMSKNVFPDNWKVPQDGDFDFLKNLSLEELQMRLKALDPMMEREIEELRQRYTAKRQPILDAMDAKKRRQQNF

| Structure (SMILES) | assay | system | conditions | endpoint | value |
| --- | --- | --- | --- | --- | --- |
| Cn1c2c(c3ccc(Cl)c(Cl)c31)C(C#N)C1(CCOCC1)NC2=O (stereo not shown) | thermal stability, DSF |  | 10 µM | ΔTm | -0.1 °C |
| COc1cc(Nc2cnc(C#N)c(O[C@H](C)CN(C)C)n2)ncc1-c1cnn(C)c1 | enzyme activity, inhibitor, radiometric |  | 10 µM | remaining activity | 30% |
| CS(=O)(=O)CCNCc1ccc(-c2ccc3ncnc(Nc4ccc(OCc5cccc(F)c5)c(Cl)c4)c3c2)o1 | cell-free assay |  | 0.5 µM | remaining signal | 93.7% |
| Cn1c(=O)n(-c2ccc(C(C)(C)C#N)cc2)c2c3cc(-c4cnc5ccccc5c4)ccc3ncc21 | enzyme activity, inhibitor |  | 10 µM | remaining activity | 89% |
| O=C1NC(=O)c2cc(Nc3ccc(F)cc3)c(Nc3ccc(F)cc3)cc21 | cell-free assay |  | 0.5 µM | remaining signal | 90.7% |
| Cc1ccc(Nc2nccc(N(C)c3ccc4c(C)n(C)nc4c3)n2)cc1S(N)(=O)=O | cell-free assay, inhibitor |  | 10 µM | inhibition | 4% |
| Oc1cccc(-c2nc(N3CCOCC3)c3oc4ncccc4c3n2)c1 | enzyme activity, inhibitor |  | 10 µM | remaining activity | 115% |
| Cn1c2c(c3ccc(Cl)c(Cl)c31)C(C#N)C1(CCNCC1)NC2=O (racemic) | thermal stability, DSF |  | 10 µM | ΔTm | 0.3 °C |
| CCOC(=O)c1cc2cc(-c3cc(C(=O)NCc4ccc(C(=O)O)cc4)nn3C)ccc2[nH]1 | cell-free assay, competition with immobilised ligand |  | 0.1 µM | remaining binding | 96% |
| N#CC1c2c([nH]c3c(Cl)c(Cl)ccc23)C(=O)NC12CCCCC2 (racemic) | thermal stability, DSF |  | 10 µM | ΔTm | 0.6 °C |
| N#CCCc1ccc2c(c1)-c1[nH]c3ccc([N+](=O)[O-])cc3c1CC(=O)N2 | cell-free assay |  | 0.5 µM | remaining signal | 40.9% |
| NS(=O)(=O)c1cc(NC(=O)C2(c3ccccc3Cl)CC2)ccc1Oc1cccc(Cl)c1 | cell-free assay, competition with immobilised ligand |  | 1 µM | remaining binding | 94% |
| CNCc1ccc(-c2cc(-c3nc(-c4ccc(S(=O)(=O)C(C)C)cc4)cnc3N)on2)cc1 | enzyme activity, inhibitor |  | 2 µM | inhibition | 43% |
| CC/C(=N\NC(=O)NCc1cccc(O)c1)c1ccc(O)c(C)c1O | enzyme activity, inhibitor |  | 0.1 µM | inhibition | -0.5% |
| O=C(Nc1cnn(-c2csc(C(=O)NC3COC3)c2)c1)Nc1ccccc1Cl | enzyme activity, inhibitor |  | 5 µM | remaining activity | 120% |
| Cn1c2c(c3ccc(Cl)c(Cl)c31)C(C#N)C1(CCCC1)NC2=O (stereo not shown) | thermal stability, DSF |  | 10 µM | ΔTm | 0.4 °C |
| Nc1ncnc2occ(-c3ccc(NC(=O)Nc4cc(C(F)(F)F)ccc4F)cc3)c12 | cell-free assay, inhibitor |  | 20 µM | remaining signal | 6.6% |
| COc1cc2ncnc(Nc3ccc(Oc4ccccc4)cc3C)c2cc1OC | enzyme activity, inhibitor |  | 1 µM | inhibition | -4% |
| CCN1CCC2(CC1)NC(=O)c1c(c3ccc(Cl)c(Cl)c3n1C)C2C#N (racemic) | thermal stability, DSF |  | 10 µM | ΔTm | -0.1 °C |

| Structure (SMILES) | assay | system | conditions | endpoint | value |
| --- | --- | --- | --- | --- | --- |
| Cc1cc(NC(=O)c2cccc3cc(-c4cccc5[nH]nc(N)c45)ccc23)ccc1F | enzyme activity, inhibitor |  | 0.1 µM | activity vs control | 98% |
| CC(=O)C1=C(C)N(c2cccc(C(F)(F)F)c2)C(=O)N[C@@H]1c1ccc(C#N)nc1 | cell-free assay, competition with immobilised ligand |  | 1 µM | remaining binding | 93.1% |
| Cc1ccc(NC(=O)c2ccc(CN3CCN(C)CC3)cc2)cc1Nc1nc(-c2cccnc2)cs1 | cell-free assay |  | 0.5 µM | remaining signal | 94.4% |
| CO[C@@H](C)c1c(Nc2ccc([C@H](N(C)C(=O)C3CCS(=O)(=O)CC3)C(F)(F)F)cc2)cnc2cc(Cl)nn12 | cell-free assay, competition with immobilised ligand |  | 1 µM | remaining binding | 92% |
| CN1CCC2(CC1)NC(=O)c1c(c3ccc(Cl)c(Cl)c3n1C)C2C#N (racemic) | thermal stability, DSF |  | 10 µM | ΔTm | -0.2 °C |
| N#CC1(c2ccccn2)CCN(Cc2cc(C(=O)N3CCCC3)c(=O)n3ccccc23)CC1 | cell-free assay, competition with immobilised ligand |  | 1 µM | remaining binding | 92% |
| CNC(=O)c1cc(Oc2ccc(NC(=O)Nc3ccc(Cl)c(C(F)(F)F)c3)cc2)ccn1 | cell-free assay, inhibitor |  | 0.3 µM | inhibition | 7% |
| Cc1ccc(C(=O)Nc2ccc(CN3CCN(C)CC3)c(C(F)(F)F)c2)cc1C#Cc1cnc2cccnn12 | enzyme activity, inhibitor |  | 23.5 nM | remaining activity | 97% |
| FC(F)(F)Oc1cccc(-c2cnc3ccc(-c4ccncc4)nn23)c1 | enzyme activity, inhibitor, radiometric |  | 1 µM | activity vs control | 75% |
| Cc1ccc(NC(=O)c2ccc(C)c(C(F)(F)F)c2)cc1C#Cc1nn(C2CCC(O)CC2)c2ncnc(N)c12 (stereo not shown) | cell-free assay |  | 10 µM | remaining signal | 63% |
| CCN1CCN(Cc2ccc(NC(=O)c3ccc(C)c(Oc4ccnc5[nH]ccc45)c3)cc2C(F)(F)F)CC1 | target engagement in cells, inhibitor, chemoproteomics | Huh-7 | 10 µM | inhibition | -56.5% |
| CC(C)(C)C(=O)c1sc(NC2CCCCC2)nc1N | enzyme activity, inhibitor |  | 10 µM | remaining activity | 104% |
| C[C@H](c1cccc(C#N)c1)n1cc(Cl)cc(C(N)=O)c1=N | cell-free assay, competition with immobilised ligand |  | 1 µM | remaining binding | 84% |
| Nc1nc(NC2CCCCC2)sc1C(=O)c1ccccc1 | enzyme activity, inhibitor |  | 10 µM | remaining activity | 97% |
| O=C(Nc1cccnn1)N1CCC(=Cc2cccc(Oc3ccc(C(F)(F)F)cn3)c2)CC1 | cell-free assay, competition with immobilised ligand |  | 1 µM | remaining binding | 100% |
| CC(C)(C)c1nc(-c2cccc(NS(=O)(=O)c3c(F)cccc3F)c2F)c(-c2ccnc(N)n2)s1 | enzyme activity, inhibitor, radiometric |  | 1 µM | remaining activity | 94% |
| CC1=C(C#N)C(c2ccc3c(c2)c(NC(=O)c2ccccc2C)nn3C)C(C#N)=C(C)N1 | cell-free assay, competition with immobilised ligand |  | 1 µM | remaining binding | 100% |
| CC(C)(O)[C@H]1CC[C@H](Nc2ccc3ncc(-c4cccc(C(F)(F)F)c4)n3n2)CC1 | enzyme activity, inhibitor |  | 1 µM | remaining activity | 73.9% |
